In ChEMBL document CHEMBL1165878, “First biological evaluation of developed 3-benzyloxyfluorenes as novel class of MDR modulators” (Eur J Med Chem, 2010):

Assays:
[1] = target: T1, ATP-dependent translocase ABCB1 (Homo sapiens, UniProt P08183); assay: Inhibition of ABCB1 efflux pump-mediated rhodamine 123 uptake expressed in mouse L5178Y cells assessed as fluorescence activity ratio at 10 uM; type: cell-based
How it was run: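 Mouse T lymphoma L5178Y parental line and an mdr1-retrovirally transfected subline overexpressing only ABCB1, grown in McCoy's 5A with 10% heat-inactivated horse serum and 2 mM glutamine. Rhodamine 123 uptake measured by flow cytometry, 1 ×10⁴ cells each, after resuspension in PBS. FAR = fluorescence of treated ABCB1 subline over parental line, each corrected to untreated control; mean of two determinations.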

[2] = Lipophilicity, log P of the compound; type: physicochemical; conditions: octanol/water
[3] = target: T1, ATP-dependent translocase ABCB1; assay: Inhibition of ABCB1 efflux pump-mediated rhodamine 123 uptake expressed in mouse L5178Y cells assessed as fluorescence activity ratio at 1 uM; type: cell-based

T1 sequence (P08183 whole entry): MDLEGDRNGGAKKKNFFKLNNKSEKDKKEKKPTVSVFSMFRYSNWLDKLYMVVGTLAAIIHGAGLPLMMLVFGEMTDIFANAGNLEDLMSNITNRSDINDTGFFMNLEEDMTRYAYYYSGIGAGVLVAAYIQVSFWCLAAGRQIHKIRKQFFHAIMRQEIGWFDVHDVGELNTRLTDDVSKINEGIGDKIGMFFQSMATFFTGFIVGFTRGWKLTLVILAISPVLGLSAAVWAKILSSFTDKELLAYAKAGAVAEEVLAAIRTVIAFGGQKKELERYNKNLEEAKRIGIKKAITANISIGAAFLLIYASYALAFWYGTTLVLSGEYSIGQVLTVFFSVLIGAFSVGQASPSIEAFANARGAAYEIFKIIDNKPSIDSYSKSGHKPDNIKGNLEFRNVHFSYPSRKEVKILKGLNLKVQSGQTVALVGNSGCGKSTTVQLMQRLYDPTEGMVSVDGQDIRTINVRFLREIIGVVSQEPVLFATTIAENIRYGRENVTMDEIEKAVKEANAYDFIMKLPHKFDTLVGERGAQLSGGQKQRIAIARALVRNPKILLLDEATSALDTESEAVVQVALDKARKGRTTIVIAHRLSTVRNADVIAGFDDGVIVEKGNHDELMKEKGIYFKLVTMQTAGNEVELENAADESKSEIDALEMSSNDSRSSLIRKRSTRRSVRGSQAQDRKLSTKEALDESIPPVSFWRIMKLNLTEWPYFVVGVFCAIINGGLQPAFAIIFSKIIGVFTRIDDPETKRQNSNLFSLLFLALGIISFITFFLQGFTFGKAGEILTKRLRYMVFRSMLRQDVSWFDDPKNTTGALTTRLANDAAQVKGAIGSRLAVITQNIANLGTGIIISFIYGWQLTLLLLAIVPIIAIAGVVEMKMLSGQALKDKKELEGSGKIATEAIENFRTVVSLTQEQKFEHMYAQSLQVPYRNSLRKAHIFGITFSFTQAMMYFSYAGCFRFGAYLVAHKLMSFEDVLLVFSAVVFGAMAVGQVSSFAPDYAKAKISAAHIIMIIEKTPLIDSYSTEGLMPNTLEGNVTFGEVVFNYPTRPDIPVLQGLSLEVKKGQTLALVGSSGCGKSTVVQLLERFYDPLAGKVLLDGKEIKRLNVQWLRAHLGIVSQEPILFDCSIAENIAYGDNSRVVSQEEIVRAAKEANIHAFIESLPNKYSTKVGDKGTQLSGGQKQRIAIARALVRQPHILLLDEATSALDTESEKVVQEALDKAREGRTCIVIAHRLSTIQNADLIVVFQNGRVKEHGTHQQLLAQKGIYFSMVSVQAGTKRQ

## Oc1ccc2oc3ncc(OCc4ccc(Cl)cc4)c(-c4ccc(Cl)cc4)c3c2c1
[1]
  Ratio: 5.92
[2]
  logP: 6.59
[3]
  Ratio: 1.11

## Oc1ccc2oc3ncc(OCc4cccc(Cl)c4)c(-c4cccc(Cl)c4)c3c2c1
[1]
  Ratio: 17.14
[2]
  logP: 6.59
[3]
  Ratio: 1

## Oc1ccc2oc3ncc(OCc4ccc(Cl)cc4)c(-c4cccc(Cl)c4)c3c2c1
[1]
  Ratio: 2.61
[2]
  logP: 6.59
[3]
  Ratio: 1.81

## Oc1ccc2oc3ncc(OCc4ccc(Cl)cc4)c(-c4ccccc4)c3c2c1
[1]
  Ratio: 56.85
[2]
  logP: 5.97
[3]
  Ratio: 1.23

## Oc1ccc2oc3ncc(OCc4ccccc4)c(-c4ccc(Cl)cc4)c3c2c1
[1]
  Ratio: 95.58
[2]
  logP: 5.97
[3]
  Ratio: 3.04

## Oc1ccc2oc3ncc(OCc4ccccc4)c(-c4cccc(Cl)c4)c3c2c1
[1]
  Ratio: 10.47
[2]
  logP: 5.97
[3]
  Ratio: 1.35

## Oc1ccc2oc3ncc(OCc4cccc(Cl)c4)c(-c4ccccc4)c3c2c1
[1]
  Ratio: 57.42
[2]
  logP: 5.97
[3]
  Ratio: 1.26

## Oc1ccc2oc3ncc(OCc4ccccc4)c(-c4ccccc4)c3c2c1
[1]
  Ratio: 34.49
[2]
  logP: 5.38
[3]
  Ratio: 1.75

## Oc1ccc2oc3ncc(OCc4cccc(Cl)c4)c(-c4ccc(Cl)cc4)c3c2c1
[1]
  Ratio: 21.48
[2]
  logP: 6.59
[3]
  Ratio: 1.53
